# Measurements reported in ChEMBL document CHEMBL1153046, “Synthesis and antitumor activity of substituted triazolo[4,3-a]pyrimidin-6-sulfonamide with an incorporated thiazolidinone moiety” (2009).
# Experiments:
# Type in all cases: functional
# KM12 = experiment: Growth inhibition of human KM12 cells after 48 hrs by sulforhodamine B assay; conditions: KM12, 48 h
# How it was run: (§1)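 NCI 60-cell-line panel. Cells are grown in RPMI1640 with 5% fetal calf serum and 2 mM L-glutamine, seeded at a density set by growth characteristics, and preincubated 24 h. Compound is tested at a minimum of five concentrations at 10-fold dilution, with 48 h continuous exposure. Viability is read by sulforhodamine B protein assay. GI50, TGI and LC50 come from dose-response curves.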
# CAKI-1 = experiment: Growth inhibition of human Caki1 cells after 48 hrs by sulforhodamine B assay; conditions: CAKI-1, 48 h; how it was run: as §1
# UACC-257 = experiment: Growth inhibition of human UACC257 cells after 48 hrs by sulforhodamine B assay; conditions: UACC-257, 48 h
# How it was run: (§2)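 NCI 60-cell-line panel (nine cancer types), with cells grown in RPMI1640 plus 5% fetal calf serum and 2 mM L-glutamine. Cells are seeded at a density that depends on the line and preincubated 24 h. Compounds are then applied at a minimum of five 10-fold dilutions over a 5-log range with 48 h continuous exposure. Viability is read by SRB protein assay, and GI50 is derived from dose-response curves in units of 10^-5 M.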
# ACHN = experiment: Growth inhibition of human ACHN cells after 48 hrs by sulforhodamine B assay; how it was run: as §1
# NCI-H460 = experiment: Antiproliferative activity against human NCI-H460 cells assessed as cell growth at 100 uM after 48 hrs by alamar blue assay; conditions: NCI-H460, 48 h, read-out: Activity
# How it was run: (§3)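 NCI three-cell-line primary screen. Cells are seeded and preincubated in microtiter plates. Compound is added at a single 10^-4 M concentration and cultures are incubated 48 h. The end-point is read with alamar blue. Results are given as percent growth relative to untreated control cells.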
# M14 = experiment: Growth inhibition of human M14 cells after 48 hrs by sulforhodamine B assay; conditions: M14, 48 h; how it was run: as §1
# HT-29 = experiment: Growth inhibition of human HT-29 cells after 48 hrs by sulforhodamine B assay; conditions: HT-29, 48 h; how it was run: as §1
# OVCAR-8 = experiment: Growth inhibition of human OVCAR8 cells after 48 hrs by sulforhodamine B assay; conditions: OVCAR-8, 48 h; how it was run: as §1
# SF-268 [1] = experiment: Antiproliferative activity against human SF268 cells assessed as cell growth at 100 uM after 48 hrs by alamar blue assay; conditions: SF-268, 48 h, read-out: Activity; how it was run: as §3
# NCI-H322M = experiment: Growth inhibition of human NCI-H322M cells after 48 hrs by sulforhodamine B assay; how it was run: as §1
# OVCAR-4 = experiment: Growth inhibition of human OVCAR4 cells after 48 hrs by sulforhodamine B assay; conditions: OVCAR-4, 48 h; how it was run: as §1
# NCI-H522 = experiment: Growth inhibition of human NCI-H522 cells after 48 hrs by sulforhodamine B assay; conditions: NCI-H522, 48 h; how it was run: as §1
# MDA-MB-231 = experiment: Growth inhibition of human MDA-MB-231 cells after 48 hrs by sulforhodamine B assay; conditions: MDA-MB-231, 48 h; how it was run: as §1
# OVCAR-3 = experiment: Growth inhibition of human OVCAR-3 cells after 48 hrs by sulforhodamine B assay; conditions: OVCAR-3, 48 h; how it was run: as §1
# SNB-19 = experiment: Growth inhibition of human SNB19 cells after 48 hrs by sulforhodamine B assay; conditions: SNB-19, 48 h; how it was run: as §2
# T47D = experiment: Growth inhibition of human T47D cells after 48 hrs by sulforhodamine B assay; how it was run: as §2
# HOP-92 = experiment: Growth inhibition of human HOP92 cells after 48 hrs by sulforhodamine B assay; conditions: HOP-92, 48 h; how it was run: as §1
# RXF 393 = experiment: Growth inhibition of human RXF393 cells after 48 hrs by sulforhodamine B assay; conditions: RXF 393, 48 h; how it was run: as §1
# DU-145 = experiment: Growth inhibition of human DU145 cells after 48 hrs by sulforhodamine B assay; conditions: DU-145, 48 h; how it was run: as §1
# SF-268 [2] = experiment: Growth inhibition of human SF268 cells after 48 hrs by sulforhodamine B assay; conditions: SF-268, 48 h; how it was run: as §1
# SK-MEL-28 = experiment: Growth inhibition of human SK-MEL-28 cells after 48 hrs by sulforhodamine B assay; conditions: SK-MEL-28, 48 h; how it was run: as §1
# HCT-116 = experiment: Growth inhibition of human HCT116 cells after 48 hrs by sulforhodamine B assay; conditions: HCT-116, 48 h; how it was run: as §1
# MCF7 = experiment: Growth inhibition of human MCF7 cells after 48 hrs by sulforhodamine B assay; conditions: MCF7, 48 h; how it was run: as §1
# HL-60(TB) = experiment: Growth inhibition of human HL-60(TB) cells after 48 hrs by sulforhodamine B assay; conditions: HL-60, 48 h
# How it was run: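 NCI 60-cell-line panel. Cells were grown in RPMI1640 with 5% fetal calf serum and 2 mM L-glutamine, seeded at a density suited to each line, and preincubated 24 h. Compounds were tested at a minimum of five concentrations at 10-fold dilutions over a 5-log range, with 48 h continuous exposure. Growth was read by sulforhodamine B protein staining, and GI50 was taken from dose-response curves.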
# MDA-MB-435 = experiment: Growth inhibition of human MDA-MB-435 cells after 48 hrs by sulforhodamine B assay; conditions: MDA-MB-435, 48 h; how it was run: as §1
# MOLT-4 = experiment: Growth inhibition of human MOLT4 cells after 48 hrs by sulforhodamine B assay; conditions: MOLT-4, 48 h; how it was run: as §1
# [3] = Growth inhibition of human Hs 578T cells after 48 hrs by sulforhodamine B assay; how it was run: as §1
# 786-0 = experiment: Growth inhibition of human 786-0 cells after 48 hrs by sulforhodamine B assay; conditions: 786-0, 48 h; how it was run: as §1
# K562 = experiment: Growth inhibition of human K562 cells after 48 hrs by sulforhodamine B assay; conditions: K562, 48 h; how it was run: as §1
# [4] = read-out: LC50 (the source's name)
compound,measurement,setting,value
COc1ccc(/C=N/c2nc3[nH]nc(C)n3c(=O)c2S(=O)(=O)NN2C(=O)C(CN3CCN(C)CC3)SC2c2cccs2)cc1 (stereo unspecified),GI50,KM12,3.02 µM
same,GI50,CAKI-1,1.29 µM
same,LC50 (50% lethal concentration),CAKI-1,> 100 µM
same,TGI,CAKI-1,> 100 µM
same,GI50,UACC-257,2.52 µM
same,LC50,UACC-257,> 100 µM
same,TGI,UACC-257,> 100 µM
same,GI50,ACHN,3.18 µM
same,TGI,ACHN,> 100 µM
same,CC50,ACHN; [4],> 100 µM
same,growth at 100 µM,NCI-H460,24%
same,GI50,M14,1.36 µM
same,LC50 (concentration killing 50% of cells),M14,> 100 µM
same,TGI,M14,> 100 µM
same,GI50,HT-29,1.96 µM
same,GI50,OVCAR-8,3.53 µM
same,TGI,OVCAR-8,40.5 µM
same,growth at 100 µM,SF-268 [1],58%
same,GI50,NCI-H322M,8.18 µM
same,TGI,NCI-H322M,> 100 µM
same,GI50,OVCAR-4,> 100 µM
same,LC50,OVCAR-4,> 100 µM
same,TGI,OVCAR-4,> 100 µM
same,GI50,NCI-H522,2.63 µM
same,TGI,NCI-H522,13.3 µM
same,GI50,MDA-MB-231,3.25 µM
same,LC50 (50% lethal concentration),MDA-MB-231,> 100 µM
same,TGI,MDA-MB-231,42.2 µM
same,GI50,OVCAR-3,0.88 µM
same,LC50 (concentration killing 50% of cells),OVCAR-3,> 100 µM
same,TGI,OVCAR-3,> 100 µM
same,GI50,SNB-19,7.14 µM
same,TGI,SNB-19,> 100 µM
same,GI50,T47D,> 100 µM
same,TGI,T47D,> 100 µM
same,GI50,HOP-92,9.41 µM
same,LC50,HOP-92,> 100 µM
same,TGI,HOP-92,> 100 µM
same,GI50,RXF 393,2.34 µM
same,TGI,RXF 393,> 100 µM
same,CC50,RXF 393; [4],> 100 µM
same,GI50,DU-145,5.22 µM
same,LC50 (concentration giving 50% net cell kill),DU-145,> 100 µM
same,TGI,DU-145,> 100 µM
same,GI50,SF-268 [2],> 100 µM
same,TGI,SF-268 [2],> 100 µM
same,CC50,SF-268 [2]; [4],> 100 µM
same,GI50,SK-MEL-28,16.4 µM
same,TGI,SK-MEL-28,> 100 µM
same,GI50,HCT-116,1.01 µM
same,LC50 (concentration killing 50% of cells),HCT-116,> 100 µM
same,TGI,HCT-116,20 µM
same,GI50,MCF7,5.8 µM
same,TGI,MCF7,> 100 µM
same,GI50,HL-60(TB),3.41 µM
same,LC50,HL-60(TB),31.3 µM
same,TGI,HL-60(TB),7.04 µM
same,GI50,MDA-MB-435,0.32 µM
same,TGI,MDA-MB-435,5.2 µM
same,GI50,MOLT-4,2.88 µM
same,TGI,MOLT-4,18.3 µM
same,CC50,MOLT-4; [4],> 100 µM
same,GI50,[3],3.05 µM
same,LC50 (concentration killing 50% of cells),[3],> 100 µM
same,TGI,[3],> 100 µM
same,GI50,786-0,3.93 µM
same,TGI,786-0,> 100 µM
same,CC50,786-0; [4],> 100 µM
same,GI50,K562,2.87 µM
same,LC50,K562,68.2 µM
same,TGI,K562,6.75 µM
